Test results: ChEMBL document CHEMBL1155435, “Design, synthesis and evaluation of constrained tetrahydroimidazopyrimidine derivatives as antagonists of corticotropin-releasing factor type 1 receptor (CRF1R)” (Bioorg Med Chem Lett, 2010)
Calls of active or inactive are those of the source. The calls are words filed in the database; no cut-off is given here.

Legend:
[1] = molecular target: T1, Corticotropin-releasing factor receptor 1 (Homo sapiens, UniProt P34998); experiment: Displacement of [125I]Tyr-o-CRF from human CRFR1 expressed in human IMR32 cells; assay type: cell-based, IMR-32
T1 sequence (P34998 whole entry): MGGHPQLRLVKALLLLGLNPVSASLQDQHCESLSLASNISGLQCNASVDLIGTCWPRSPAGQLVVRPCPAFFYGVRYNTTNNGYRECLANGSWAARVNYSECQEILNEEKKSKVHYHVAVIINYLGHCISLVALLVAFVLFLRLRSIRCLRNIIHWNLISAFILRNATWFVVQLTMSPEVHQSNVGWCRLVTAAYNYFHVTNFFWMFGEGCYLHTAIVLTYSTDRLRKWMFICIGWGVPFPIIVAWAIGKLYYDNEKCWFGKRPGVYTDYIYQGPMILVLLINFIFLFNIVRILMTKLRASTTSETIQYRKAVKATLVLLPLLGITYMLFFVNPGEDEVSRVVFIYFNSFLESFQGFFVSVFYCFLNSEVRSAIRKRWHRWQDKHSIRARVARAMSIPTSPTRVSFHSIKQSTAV
Outline: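 Radioligand displacement of [125I]-Tyr-o-CRF from human CRF1 receptor expressed endogenously on intact IMR-32 human neuroblastoma cells. The protocol follows an earlier report.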

[2] = tested on: Mus musculus; experiment: Anxiolytic activity in ip dosed mouse assessed as decrease reduction of stretched attenuated postures by canopy test; assay type: functional
Outline: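 Mouse canopy test for anxiety-like behaviour. Compound was given ip in cremophor/DMSO/water (1:1:8) at several doses. The read-out was the total count of stretched attend postures. The protocol follows an earlier report.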

[3] = Drug level in mouse brain at 32 mg/kg, ip after 30 mins; assay type: ADME, organism-based; set-up: dose 32 mg/kg, route intraperitoneal; conditions: read-out: Drug uptake
Outline: (§1)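 Mice were dosed ip at 32 mg/kg in cremophor/DMSO/water (1:1:8). Brain and plasma were sampled at 30 min and 1 h after dosing. Brain level is given as ng compound per g brain, alongside the brain/plasma concentration ratio.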

[4] = Ratio of drug level in mouse brain to plasma at 32 mg/kg, ip after 1 hr; assay type: ADME, organism-based; set-up: dose 32 mg/kg, route intraperitoneal; outline: as §1
[5] = Ratio of drug level in mouse brain to plasma at 32 mg/kg, ip after 30 mins; assay type: ADME, organism-based; set-up: dose 32 mg/kg, route intraperitoneal; outline: as §1
[6] = Drug level in mouse brain at 32 mg/kg, ip after 1 hr; assay type: ADME, organism-based; set-up: dose 32 mg/kg, route intraperitoneal; conditions: read-out: Drug uptake; outline: as §1

Row | Compound | Ki [1] [nM] | also measured
1 | CCCN(CC1CC1)C(=O)c1c(CC)nc2n1CCC(=O)N2c1c(C)cc(C)cc1C | > 5000 | –
2 | CCCN(CCC)C(=O)c1c(C)nc2n1CCC(=O)N2c1c(C)cc(C)cc1C | > 5000 | –
3 | Cc1cc(C)c(N2CCCn3c2nc(C(F)(F)F)c3CN2CCCN(C)CC2)c(C)c1 | > 5000 | –
4 | C=CCN(CC=C)C(=O)c1c(CC)nc2n1CCC(=O)N2c1c(C)cc(C)cc1C | > 5000 | –
5 | CCCN(CCC)C(=O)c1c(CC)nc2n1CCC(=O)N2c1c(C)cc(C)cc1C | > 5000 | –
6 | C=CCN(CC=C)C(=O)c1c(C)nc2n1CCC(=O)N2c1c(C)cc(C)cc1C | > 5000 | –
7 | Cc1cc(C)c(N2C(=O)CCn3c2nc(C)c3C(=O)N2CCN(c3ccccc3F)CC2)c(C)c1 | > 5000 | –
8 | CCCCN(CC)C(=O)c1c(CC)nc2n1CCC(=O)N2c1c(C)cc(C)cc1C | > 5000 | –
9 | CCc1nc2n(c1C(=O)N(CC)Cc1ccccc1)CCC(=O)N2c1c(C)cc(C)cc1C | > 5000 | –
10 | CCCN(Cc1ccccc1)C(=O)c1c(C)nc2n1CCCN2c1c(C)cc(C)cc1C | > 5000 | –
11 | Cc1cc(C)c(N2C(=O)CCn3c2nc(C)c3C(=O)N2CCOCC2)c(C)c1 | > 5000 | –
12 | CCCN(CC1CC1)C(=O)c1c(C)nc2n1CCCN2c1c(C)cc(C)cc1C | > 5000 | –
13 | CCCN(CC1CC1)C(=O)c1c(C)nc2n1CCC(=O)N2c1c(C)cc(C)cc1C | > 5000 | –
14 | C=CCN(CCC)C(=O)c1c(C)nc2n1CCCN2c1c(C)cc(C)cc1C | > 5000 | –

Compounds with a lower Ki [1], results first:

Row | Ki [1] [nM] | Compound | also measured
15 | 1700 | CCCN(CCc1ccccc1)C(=O)c1c(C)nc2n1CCCN2c1c(C)cc(C)cc1C | –
16 | 1510 | Cc1cc(C)c(N2CCCn3c2nc(C(F)(F)F)c3CN2CCOCC2)c(C)c1 | –
17 | 3400 | Cc1cc(C)c(N2CCCn3c2nc(C)c3C(=O)N(CC2CC2)CC2CC2)c(C)c1 | –
18 | 31 | CCN(Cc1c(C(F)(F)F)nc2n1CCCN2c1c(C)cc(C)cc1C)CC1CC1 | –
19 | 8 | Cc1cc(C)c(N2CCCn3c2nc(C(F)(F)F)c3CN(CC2CC2)CC(F)(F)F)c(C)c1 | –
20 | 27 | Cc1cc(C)c(N2CCCn3c2nc(C(F)(F)F)c3CN(CC2CCC2)CC(F)(F)F)c(C)c1 | –
21 | 63 | CCCN(CCC(F)(F)F)Cc1c(C(F)(F)F)nc2n1CCCN2c1c(C)cc(C)cc1C | –
22 | 1200 | CCCN(CC1CC1)C(=O)c1c(C(F)(F)F)nc2n1CCCN2c1c(C)cc(C)cc1C | –
23 | 14 | Cc1cc(C)c(N2CCCn3c2nc(C(F)(F)F)c3CN(CC2CC2)CC(F)(F)C(F)(F)F)c(C)c1 | –
24 | 2300 | CCCN(CC1CC1)C(=O)c1c(CC)nc2n1CCCN2c1c(C)cc(C)cc1C | –
25 | 48 | C=CCN(CCC)Cc1c(C(F)(F)F)nc2n1CCCN2c1c(C)cc(C)cc1C | –
26 | 19 | C=CCN(CC=C)C(=O)c1c(C(F)(F)F)nc2n1CCCN2c1c(C)cc(C)cc1C | –
27 | 21 | CCCN(Cc1c(C(F)(F)F)nc2n1CCCN2c1c(C)cc(C)cc1C)CC1CCC1 | –
28 | 67 | CCCN(CCc1ccccc1)Cc1c(C(F)(F)F)nc2n1CCCN2c1c(C)cc(C)cc1C | –
29 | 364 | Cc1cc(C)c(N2CCCn3c2nc(C(F)(F)F)c3CN2CC=CCC2)c(C)c1 | –
30 | 245 | Cc1cc(C)c(N2CCCn3c2nc(C(F)(F)F)c3CN2CCCCC2)c(C)c1 | –
31 | 441 | Cc1cc(C)c(N2CCCn3c2nc(C(F)(F)F)c3CN2CCSCC2)c(C)c1 | –
32 | 38 | Cc1cc(C)c(N2CCCn3c2nc(C(F)(F)F)c3CN(CCc2ccccc2)CC(F)(F)F)c(C)c1 | –
33 | 3300 | CCCN(CC1CCC1)C(=O)c1c(C)nc2n1CCCN2c1c(C)cc(C)cc1C | –
34 | 32 | CCCN(Cc1c(C(F)(F)F)nc2n1CCCN2c1c(C)cc(C)cc1C)CC1CC1 | Activity [2]: Active; concentration at 0.5 h [3]: 352 ng/g; Kp at 1 h [4]: 1; Kp at 0.5 h [5]: 1.2; concentration at 1 h [6]: 217 ng/g
